Measured values as given in ChEMBL document CHEMBL1133659, “3,4-dihydro-2(1H)-quinolinone as a novel antidepressant drug: synthesis and pharmacology of 1-[3-[4-(3-chlorophenyl)-1-piperazinyl]propyl]-3,4- dihydro-5-methoxy-2(1H)-quinolinone and its derivatives” (J Med Chem, 2000).
Where “and” joins values, the source holds several entries; their conditions need not be identical. Equal entries are not always repeated.

What was measured:
[1] = target: T1, Sigma non-opioid intracellular receptor 1 (Rattus norvegicus, UniProt Q9R0C9); assay: Binding affinity for sigma receptor was evaluated by the inhibitory effect on [3H]DTG to rat whole brain membranes; type: cell membranes
Procedure, shortened: (§1)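 Bound ligand collected by filtration onto PEI-soaked filters and counted by scintillation; nonspecific binding defined with haloperidol. IC50 by nonlinear least-squares fit; mean ± SE of three experiments, or a single experiment where no SE is given.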

Mus musculus [2] = species on record: Mus musculus; assay: Effect on the sleeping time of mice before halothane load (control group); type: functional
Procedure, shortened: (§2)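 Groups of 10 mice received compound orally 1 h before testing, at 100 mg/kg unless another dose is noted. Vehicle was 0.5% gum arabic in 0.9% saline, and controls received vehicle alone. Mice were exposed to 4% halothane in air at 2 L/min. Sleeping time ran from loss to recovery of righting reflex (mean ± SE s), expressed as % of control. Two-tailed t-test was used.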

Mus musculus [3] = assay: Effect on the sleeping time of mice anesthetized with halothane (treated group); type: functional; procedure, shortened: as §2
Mus musculus [4] = assay: Effect on Immobility Time in the Forced-Swimming Test in Mice at the dose of 0 mg/kg po; type: functional
Procedure, shortened: (§3)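 Mice, 8 per group. Dosing was oral, either as a single dose 1 h before testing on day 2 or repeated once daily for 4 days. Each mouse swam 6 min in a cylinder with 6 cm of water at 22-23 °C, and immobility was scored over the last 4 min. Results are mean ± SE seconds and % of control, analysed by one-way ANOVA with Dunnett's test.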

Mus musculus [5] = species on record: Mus musculus; assay: Effect on recovery time for coma induced in mice by cerebral concussion (control group); type: functional
Procedure, shortened: (§4)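 Groups of 10 mice received compound orally 1 h before head concussion, at 100 mg/kg unless another dose is noted. Vehicle was 0.5% gum arabic in saline, and controls received vehicle alone. The read-out was time to reappearance of the righting reflex (mean ± SE s), expressed as % of control. Two-tailed t-test was used.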

Mus musculus [6] = species on record: Mus musculus; assay: Effect on recovery time for coma induced in mice by cerebral concussion (treated group); type: functional; procedure, shortened: as §4
Mus musculus [7] = assay: Effect on Immobility Time in the Forced-Swimming Test in Mice at the dose of 10 mg/kg po; type: functional; procedure, shortened: as §3
Mus musculus [8] = assay: Effect on Immobility Time in the Forced-Swimming Test in Mice at the dose of 1 mg/kg po; type: functional; procedure, shortened: as §3
Mus musculus [9] = assay: Effect on the sleeping time of mice anesthetized with halothane (treated group) (30 mg/kg); type: functional; procedure, shortened: as §2
Mus musculus [10] = assay: Effect on the time required for recovery from coma induced in mice by cerebral concussion at the dose of 10 mg/kg po; type: functional
Procedure, shortened: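 In the concussion-coma test in mice (n = 10), compound was given orally 1 h before concussion, and antagonists were pre-dosed 15 min to 1 h before the test compound. The read-out was time to recovery of the righting reflex as % of control. Statistics were two-tailed t-test versus control and one-way ANOVA with Dunnett's test versus the treated group.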

[11] = target: T1, Sigma non-opioid intracellular receptor 1; assay: Binding affinity for sigma receptor was evaluated by the inhibitory effect on [3H]DTG to rat whole brain membranes.; type: functional, cell membranes; procedure, shortened: as §1
Mus musculus [12] = assay: Effect on the sleeping time of mice anesthetized with halothane (treated group) (p <0.01); type: functional; procedure, shortened: as §2
Mus musculus [13] = assay: Effect on Immobility Time in the Forced-Swimming Test in Mice at the dose of 0 mg/kg po for repeated administration; type: functional; procedure, shortened: as §3
Mus musculus [14] = assay: Effect on Immobility Time in the Forced-Swimming Test in Mice at the dose of 0 mg/kg po for single administration; type: functional; procedure, shortened: as §3
Mus musculus [15] = assay: Effect on Immobility Time in the Forced-Swimming Test in Mice at the dose of 10 mg/kg po for repeated administration; type: functional; procedure, shortened: as §3
Mus musculus [16] = assay: Effect on Immobility Time in the Forced-Swimming Test in Mice at the dose of 10 mg/kg po for single administration; type: functional; procedure, shortened: as §3
Mus musculus [17] = assay: Effect on Immobility Time in the Forced-Swimming Test in Mice at the dose of 30 mg/kg po for repeated administration; type: functional; procedure, shortened: as §3
Mus musculus [18] = assay: Effect on Immobility Time in the Forced-Swimming Test in Mice at the dose of 30 mg/kg po for single administration; type: functional; procedure, shortened: as §3

T1 sequence (Q9R0C9 whole entry): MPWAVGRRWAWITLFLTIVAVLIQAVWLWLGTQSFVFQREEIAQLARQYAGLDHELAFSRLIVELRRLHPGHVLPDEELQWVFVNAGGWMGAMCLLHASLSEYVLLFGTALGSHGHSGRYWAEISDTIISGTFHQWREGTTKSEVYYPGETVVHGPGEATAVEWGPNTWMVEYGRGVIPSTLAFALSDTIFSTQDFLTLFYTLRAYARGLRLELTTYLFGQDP

Structure (SMILES) | IC50 [1] [nM] | Sleeping time (Mus musculus [2]) [s] | Sleeping time (Mus musculus [3]) [s] | RRT (Mus musculus [5]) [s] | RRT (Mus musculus [6]) [s] | also measured
Br.O=C1CCc2c(Cl)cccc2N1CCCN1CCN(c2cccc(O)c2)CC1 | 240 | 564 | 529 |  |  | 
COc1cccc2c1CCC(=O)N2CCCN1CCN(c2cccc(Cl)c2)CC1.CS(=O)(=O)O.O |  | 613 |  | 165 | <49 | Time (Mus musculus [4]): 199 s; Time (Mus musculus [7]): <138 s; Time (Mus musculus [8]): <140 s; Sleeping time (Mus musculus [9]): <414 s
COc1cccc2c1CCC(=O)N2CCCN1CCN(c2cccc(Cl)c2)CC1.Cl |  | 566 | <294 | 180 | <36 | Time (Mus musculus [4]): 115 s; Time (Mus musculus [7]): <61 s; Time (Mus musculus [8]): <56 s
Cc1ccccc1NC(=N)Nc1ccccc1C |  |  |  | 153 | <101 | RRT (Mus musculus [10]): <81 s and <210 s
COc1cccc2c1ccc(=O)n2CCCN1CCN(c2cccc(Br)c2)CC1 |  |  |  | 122 | <70 | 
COc1cccc2c1CCC(=O)N2CCCN1CCN(c2ccc(Cl)cc2)CC1 |  | 465 | 496 |  |  | IC50 [11]: 460 nM
COc1cccc2c1CCC(=O)N2CCCN1CCN(c2cccc(C)c2)CC1 |  | 353 | 426 |  |  | 
COc1cccc2c1CCC(=O)N2CCCN1CCN(c2cccc(C(F)(F)F)c2)CC1 | 490 | 379 | <250 | 134 | <48 | 
CC(=O)Nc1cccc(N2CCN(CCCN3C(=O)CCc4c(Cl)cccc43)CC2)c1 | 670 | 565 |  |  |  | Sleeping time (Mus musculus [12]): <778 s
COc1cccc2c1CCC(=O)N2CCCN1CCN(c2cccc(N)c2)CC1 |  | 553 | <1380 |  |  | 
CC(C)Oc1cccc2c1CCC(=O)N2CCCN1CCN(c2cccc(Cl)c2)CC1 |  | 353 | 304 |  |  | 
COc1cccc2c1CCC(=O)N2CCCN1CCN(c2cccc(F)c2)CC1 |  | 465 | 600 |  |  | 
COc1cccc2c1ccc(=O)n2CCCN1CCN(c2cccc(C(F)(F)F)c2)CC1 | 820 |  |  | 128 | <65 | 
O=c1ccc2ccc(O)cc2n1CCCN1CCN(c2ccc(F)cc2)CC1 | 1320 | 561 | 582 |  |  | 
O=c1ccc2ccccc2n1CCCN1CCN(c2cccc(Cl)c2)CC1 | 620 | 616 | 704 | 138 | 111 | 
COc1cccc(N2CCN(CCCN3C(=O)CCc4c(Cl)cccc43)CC2)c1 | 130 | 548 | <277 | 132 | <36 | 
O=C1CCc2c(Cl)cccc2N1CCCN1CCN(c2cccc(Cl)c2)CC1 |  | 548 | 677 |  |  | 
COc1ccc2c(c1)CCC(=O)N2CCCN1CCN(c2cccc(Cl)c2)CC1 |  | 566 | <770 |  |  | 
COc1cccc(N2CCN(CCCN3C(=O)CCc4c(OC)cccc43)CC2)c1 |  | 478 | 579 |  |  | 
O=C(Oc1ccc2c(c1)CCC(=O)N2CCCN1CCN(c2ccccc2)CC1)c1ccccc1 |  | 561 | <1097 |  |  | IC50 [11]: > 10000 nM
Cc1cccc(N2CCN(CCCOc3ccc4ccc(O)nc4c3)CC2)c1C |  | 311 | <956 |  |  | 
COc1ccc2c(c1)N(CCCN1CCN(c3cccc(Cl)c3)CC1)C(=O)CC2 |  | 566 | <1280 |  |  | 
COc1cccc2c1CCC(=O)N2CCCN1CCN(c2cccc([N+](=O)[O-])c2)CC1 | 870 | 553 | <339 | 141 | <74 | 

Structure (SMILES) | IC50 [1] [nM] | Sleeping time (Mus musculus [2]) [s] | Sleeping time (Mus musculus [3]) [s] | RRT (Mus musculus [5]) [s] | RRT (Mus musculus [6]) [s] | also measured
Nc1cccc2c1CCC(=O)N2CCCN1CCN(c2cccc(Cl)c2)CC1 |  |  |  | 128 | 129 | 
CCOc1cccc2c1CCC(=O)N2CCCN1CCN(c2cccc(Cl)c2)CC1 | 870 | 353 | <238 | 113 | <31 | 
COc1cccc2c1ccc(=O)n2CCCN1CCN(c2cccc(Cl)c2)CC1 | 980 |  |  | 122 | 131 | 
COc1cccc2c1N(CCCN1CCN(c3cccc(Cl)c3)CC1)C(=O)CC2 | 600 |  |  | 128 | 109 | 
COc1cccc2c1CCC(=O)N2CCCN1CCN(c2cccc(Br)c2)CC1 | 420 | 498 | <267 | 136 | <61 | 
COc1cccc2c1CCC(=O)N2CCCN1CCN(c2cccc(O)c2)CC1 |  | 483 | 400 |  |  | IC50 [11]: 810 nM
CC(C)=CCN1CC[C@@]2(C)c3cc(O)ccc3C[C@@H]1[C@@H]2C |  | 549 | <370 | 170 | <72 | 
O=C1CCc2c(Cl)cccc2N1CCCN1CCN(c2cccc([N+](=O)[O-])c2)CC1 | 390 |  |  | 152 | 110 | 
CSc1cccc2c1CCC(=O)N2CCCN1CCN(c2cccc(Cl)c2)CC1 |  | 363 | 439 |  |  | 
COc1cccc(N2CCN(CC(=O)NC3c4c(O)c(C)cc(C)c4CC3(C)C)CC2)c1 (configuration not stated) | > 15000 | 625 | <373 | 210 | <54 | Time (Mus musculus [4]): 120 s; Time (Mus musculus [7]): 123 s; Time (Mus musculus [8]): 119 s
COc1cccc2c1CCC(=O)N2CCCN1CCN(c2ccccc2Cl)CC1 | 260 | 465 | 675 |  |  | 
COc1cccc2c1CCC(=O)N2CCCCN1CCN(c2cccc(Cl)c2)CC1 |  | 478 | 549 |  |  | 
CCCOc1cccc(N2CCN(CCCN3C(=O)CCc4c(Cl)cccc43)CC2)c1 | 370 | 465 | 393 |  |  | 
Nc1cccc(N2CCN(CCCN3C(=O)CCc4c(Cl)cccc43)CC2)c1 | 710 | 504 | 646 |  |  | 
O=C1CCc2c(O)cccc2N1CCCN1CCN(c2cccc(Cl)c2)CC1 |  | 585 | 516 |  |  | 
COc1cccc2c1CCC(=O)N2CCN1CCN(c2cccc(Cl)c2)CC1 |  | 498 | 676 |  |  | 
COc1cccc2c1CCC(=O)N2CCCN1CCN(c2cccc(C#N)c2)CC1 |  | 553 | 465 |  |  | 
COc1cccc2c1CCC(=O)N2CCCN1CCN(c2cc(Cl)cc(Cl)c2)CC1 |  | 363 | 310 | 133 | 168 | 
CN1C(=O)CN=C(c2ccccc2)c2cc(Cl)ccc21 [DIAZEPAM] |  | 245 | <709 |  |  | 
CN(C)CCCN1c2ccccc2CCc2ccccc21 [IMIPRAMINE] |  |  |  | 177 | 290 | Time (Mus musculus [13]): 178 s; Time (Mus musculus [14]): 198 s; Time (Mus musculus [15]): 122 s; Time (Mus musculus [16]): 158 s; Time (Mus musculus [17]): <109 s; Time (Mus musculus [18]): 160 s
NC(=O)[C@@H]1CCCN1C(=O)[C@H](Cc1c[nH]cn1)NC(=O)[C@@H]1CCC(=O)N1 [PROTIRELIN] |  | 663 | <377 | 173 | <44 | 
C[C@@H]1CN(CCCn2c3ccccc3c3ccccc32)C[C@H](C)N1 [RIMCAZOLE] |  | 482 | 490 | 131 | 115 | 
